Results published in ChEMBL document CHEMBL1153025, “Triterpene glycosides from the underground parts of Caulophyllum thalictroides” (J Nat Prod, 2009).
Values after ≈ are worked out from the molar mass of the structure shown.

Tested on: HL-60
Experiment: Cytotoxicity against human HL60 cells up to 20 ug/ml after 72 hrs by MTT assay
Assay type: functional, cell-based
Conditions: not given
Summary of the method: (§1)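 HL-60 (JCRB 0085) cells in RPMI 1640 with 10% FBS, L-glutamine, penicillin G and streptomycin, seeded at 4 × 10^4 cells/mL, preincubated 24 h at 37 °C in 5% CO2. Sample added in EtOH-H2O (1:1) to final 0.1-20 µg/mL; vehicle in controls. After 72 h, MTT 4 h, centrifuged, formazan dissolved in DMSO. Mean ± SEM of three experiments in triplicate.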

Compound	Activity
C[C@@H]1O[C@@H](O[C@H]2[C@H](O)[C@@H](O)[C@H](OC[C@H]3O[C@@H](OC(=O)[C@]45CCC(C)(C)C[C@H]4C4=CC[C@@H]6[C@@]7(C)CC[C@H](O[C@@H]8OC[C@H](O)[C@H](O)[C@H]8O[C@@H]8O[C@H](CO)[C@@H](O)[C@H](O)[C@H]8O)[C@@](C)(CO)[C@@H]7CC[C@@]6(C)[C@]4(C)CC5)[C@H](O)[C@@H](O)[C@@H]3O)O[C@@H]2CO)[C@H](O)[C@H](O)[C@H]1O	Not toxic
CC1(C)CC[C@]2(C(=O)O)[C@H](O)C[C@]3(C)C(=CC[C@@H]4[C@@]5(C)CC[C@H](O[C@@H]6OC[C@H](O)[C@H](O)[C@H]6O)[C@@](C)(CO)[C@@H]5CC[C@]43C)[C@@H]2C1	Not toxic
CC1(C)CC[C@]2(C(=O)O)[C@H](O)C[C@]3(C)C(=CC[C@@H]4[C@@]5(C)CC[C@H](O[C@@H]6OC[C@H](O)[C@H](O)[C@H]6O[C@@H]6O[C@H](CO)[C@@H](O)[C@H](O)[C@H]6O)[C@@](C)(CO)[C@@H]5CC[C@]43C)[C@@H]2C1	Not toxic
C[C@@H]1O[C@@H](O[C@H]2[C@H](O)[C@@H](O)[C@H](OC[C@H]3O[C@@H](OC(=O)[C@]45CCC(C)(C)C[C@H]4C4=CC[C@@H]6[C@@]7(C)CC[C@H](O[C@@H]8OC[C@H](O)[C@H](O)[C@H]8O)[C@@](C)(CO)[C@@H]7CC[C@@]6(C)[C@]4(C)CC5)[C@H](O)[C@@H](O)[C@@H]3O)O[C@@H]2CO)[C@H](O)[C@H](O)[C@H]1O	Not toxic
CC1(C)CC[C@]2(C(=O)O[C@@H]3O[C@H](CO)[C@@H](O)[C@H](O)[C@H]3O)[C@H](O)C[C@]3(C)C(=CC[C@@H]4[C@@]5(C)CC[C@H](O[C@@H]6OC[C@H](O)[C@H](O)[C@H]6O)[C@@](C)(CO)[C@@H]5CC[C@]43C)[C@@H]2C1	Not toxic
CC1(C)CC[C@@]23C(=O)O[C@]4([C@@H]2C1)[C@H]1O[C@H]1[C@@H]1[C@@]2(C)CC[C@H](O[C@@H]5OC[C@H](O)[C@H](O)[C@H]5O)[C@@](C)(CO)[C@@H]2CC[C@@]1(C)[C@]4(C)C[C@H]3O	Not toxic
C[C@H]1[C@@H]2C3CC[C@@H]4[C@@]5(C)CC[C@H](O[C@@H]6OC[C@H](O)[C@H](O)[C@H]6O[C@@H]6O[C@H](CO)[C@@H](O)[C@H](O)[C@H]6O)C(C)(C)[C@@H]5CC[C@@]4(C)[C@]3(C)CC[C@@]2(C(=O)O)CC[C@@]1(C)O (stereo partly drawn)	Not toxic
C[C@H]1[C@@H]2[C@H]3CC[C@@H]4[C@@]5(C)CC[C@H](O[C@@H]6OC[C@H](O)[C@H](O)[C@H]6O[C@@H]6O[C@H](CO)[C@@H](O)[C@H](O)[C@H]6O)C(C)(C)[C@@H]5CC[C@@]4(C)[C@]3(C)CC[C@@]23CC[C@]1(C)OC3=O	Not toxic
CC1(C)CC[C@@]23CC[C@]4(C)[C@@](OC2=O)([C@@H]3C1)[C@H]1O[C@H]1[C@@H]1[C@@]2(C)CC[C@H](O[C@@H]3OC[C@H](O)[C@H](O)[C@H]3O[C@@H]3O[C@H](CO)[C@@H](O)[C@H](O)[C@H]3O)[C@@](C)(CO)[C@@H]2CC[C@]14C	Not toxic
C[C@@H]1O[C@@H](O[C@H]2[C@H](O)[C@@H](O)[C@H](OC[C@H]3O[C@@H](OC(=O)[C@]45CCC(C)(C)C[C@H]4C4=CC[C@@H]6[C@@]7(C)CC[C@H](O)[C@@](C)(CO)[C@@H]7CC[C@@]6(C)[C@]4(C)CC5)[C@H](O)[C@@H](O)[C@@H]3O)O[C@@H]2CO)[C@H](O)[C@H](O)[C@H]1O	Not toxic
C[C@@H]1O[C@@H](O[C@H]2[C@H](O)[C@@H](O)[C@H](OC[C@H]3O[C@@H](OC(=O)[C@]45CCC(C)(C)C[C@H]4C4=CC[C@@H]6[C@@]7(C)CC[C@H](O[C@@H]8OC[C@H](O)[C@H](O)[C@H]8O)[C@@](C)(CO)[C@@H]7CC[C@@]6(C)[C@]4(C)C[C@H]5O)[C@H](O)[C@@H](O)[C@@H]3O)O[C@@H]2CO)[C@H](O)[C@H](O)[C@H]1O	Not toxic
C[C@@H]1O[C@@H](O[C@H]2[C@H](O)[C@@H](O)[C@H](OC[C@H]3O[C@@H](OC(=O)[C@]45CCC(C)(C)C[C@H]4C4=CC[C@@H]6[C@@]7(C)CC[C@H](O[C@@H]8OC[C@H](O)[C@H](O)[C@H]8O[C@@H]8O[C@H](CO)[C@@H](O)[C@H](O)[C@H]8O)C(C)(C)[C@@H]7CC[C@@]6(C)[C@]4(C)CC5)[C@H](O)[C@@H](O)[C@@H]3O)O[C@@H]2CO)[C@H](O)[C@H](O)[C@H]1O	Not toxic
CC1(C)CC[C@]2(C(=O)O)[C@H](O)C[C@]3(C)C(=CC[C@@H]4[C@@]5(C)CC[C@H](O[C@@H]6OC[C@H](O)[C@H](O)[C@H]6O)[C@@](C)(C=O)[C@@H]5CC[C@]43C)[C@@H]2C1	Not toxic
CC1(C)CC[C@@]2(C(=O)O)C(=C3C=C[C@@H]4[C@@]5(C)CC[C@H](O[C@@H]6OC[C@H](O)[C@H](O)[C@H]6O)[C@@](C)(CO)[C@@H]5CC[C@@]4(C)[C@]3(C)C[C@H]2O)C1	Not toxic
CC1(C)CC[C@]2(C(=O)O[C@@H]3O[C@H](CO[C@@H]4O[C@H](CO)[C@@H](O)[C@H](O)[C@H]4O)[C@@H](O)[C@H](O)[C@H]3O)[C@H](O)C[C@]3(C)C(=CC[C@@H]4[C@@]5(C)CC[C@H](O[C@@H]6OC[C@H](O)[C@H](O)[C@H]6O)[C@@](C)(CO)[C@@H]5CC[C@]43C)[C@@H]2C1	Not toxic

Tested on: HL-60
Experiment: Cytotoxicity against human HL60 cells after 72 hrs by MTT assay
Assay type: functional, cell-based
Conditions: HL-60, 72 h
Summary of the method: as §1

Compound	IC50
CC1(C)CC[C@]2(C(=O)O)CC[C@]3(C)C(=CC[C@@H]4[C@@]5(C)CC[C@H](O[C@@H]6OC[C@H](O)[C@H](O)[C@H]6O[C@@H]6O[C@H](CO)[C@@H](O)[C@H](O)[C@H]6O)[C@@](C)(CO)[C@@H]5CC[C@]43C)[C@@H]2C1	15.9 µg/mL (≈ 20.7 µM)
CC1(C)CC[C@]2(C(=O)O)CC[C@]3(C)C(=CC[C@@H]4[C@@]5(C)CC[C@H](O[C@@H]6OC[C@H](O)[C@H](O)[C@H]6O[C@@H]6O[C@H](CO)[C@@H](O)[C@H](O)[C@H]6O)C(C)(C)[C@@H]5CC[C@]43C)[C@@H]2C1	10.8 µg/mL (≈ 14.4 µM)
COc1cc([C@@H]2c3cc4c(cc3[C@@H](O[C@@H]3O[C@@H]5CO[C@@H](C)O[C@H]5[C@H](O)[C@H]3O)[C@H]3COC(=O)[C@H]23)OCO4)cc(OC)c1O [ETOPOSIDE]	0.26 µg/mL (≈ 0.442 µM)
CC1(C)CC[C@]2(C(=O)O)CC[C@]3(C)C(=CC[C@@H]4[C@@]5(C)CC[C@H](O[C@@H]6OC[C@H](O)[C@H](O)[C@H]6O)C(C)(C)[C@@H]5CC[C@]43C)[C@@H]2C1	3.4 µg/mL (≈ 5.77 µM)
CC1(C)CC[C@]2(C(=O)O)CC[C@]3(C)C(=CC[C@@H]4[C@@]5(C)CC[C@H](O[C@@H]6OC[C@H](O)[C@H](O)[C@H]6O)[C@@](C)(C=O)[C@@H]5CC[C@]43C)[C@@H]2C1	4.8 µg/mL (≈ 7.96 µM)
CC1(C)CC[C@]2(C(=O)O)[C@H](O)C[C@]3(C)C(=CC[C@@H]4[C@@]5(C)CC[C@H](O[C@@H]6OC[C@H](O)[C@H](O)[C@H]6O)C(C)(C)[C@@H]5CC[C@]43C)[C@@H]2C1	5.6 µg/mL (≈ 9.26 µM)
CC1(C)CC[C@]2(C(=O)O)CC[C@]3(C)C(=CC[C@@H]4[C@@]5(C)CC[C@H](O[C@@H]6OC[C@H](O)[C@H](O)[C@H]6O)C(C)(CO)[C@@H]5CC[C@]43C)[C@@H]2C1 (stereo partly drawn)	12.5 µg/mL (≈ 20.7 µM)
CC1(C)CC[C@]2(C(=O)O)[C@H](O)C[C@]3(C)C(=CC[C@@H]4[C@@]5(C)CC[C@H](O[C@@H]6OC[C@H](O)[C@H](O)[C@H]6O[C@@H]6O[C@H](CO)[C@@H](O)[C@H](O)[C@H]6O)C(C)(C)[C@@H]5CC[C@]43C)[C@@H]2C1	11.8 µg/mL (≈ 15.4 µM)
